A short description of data set [1]: Toxicity in Swiss mouse assessed as change in body coat at 10 mg/kg, po administered twice daily via gavage for 5 days and measuring daily during compound dosing. In kind it is organism-based. Particulars: in vivo, 120 h, time 5 day. The method, boiled down: (§1)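 Female Swiss mice (3 treated, 2 vehicle controls) received oral gavage twice daily for 5 days, with compound formulated in 0.5% CMC and Tween 80. Body weight, body temperature, body coat, feed intake, eyes, feces and general activity were observed daily.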

The nature of data set [2]: Drug level in Swiss mouse liver at 30 mg/kg, po administered twice daily via gavage for 5 days and measured post last dose by LC-MS/MS analysis. The format is ADME, organism-based. Particulars: time 5 day, read-out: Drug uptake. The method, boiled down:
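Female Swiss mice (n=3) given 30 mg/kg in 0.5% CMC/Tween 80 by oral gavage twice daily for 5 days, with two vehicle controls. After sacrifice, liver, kidney, lung, uterus and brain were collected, homogenized in water and solvent-extracted. Drug concentration (ng/g) measured by LC-MS/MS.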

Data set [3] addresses Phosphatidylinositol 4,5-bisphosphate 3-kinase catalytic subunit alpha isoform (Homo sapiens) (UniProt P42336). Nature of the data set: Inhibition of human PI3kalpha at 1 uM using fluorescently labeled peptide substrate measured after 3 hrs by microfluidic mobility shift assay relative to control. The method, boiled down: (§2)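 Single-concentration screen at 1 µM in duplicate, 1% final DMSO. Kinase (typically 1 nM), fluorescently labeled peptide substrate (typically 1 µM), ATP at Km and Mg²⁺ incubated about 3 h at 25 °C, then EDTA-quenched. Substrate and phosphorylated product separated by microfluidic electrophoresis and quantified by fluorescence.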

The nature of data set [4]: Toxicity in Swiss mouse assessed as discoloration of uterus at 30 mg/kg, po administered twice daily via gavage for 5 days and measured post last dose. The format is organism-based. The note with it: in vivo, 120 h, time 5 day. In short, it runs like this:
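Female Swiss mice (3 treated, 2 controls) were gavaged twice daily for 5 days, with compound in 0.5% CMC and Tween 80. After the last dosing the animals were sacrificed. Liver, kidney, lung, uterus and brain were excised and inspected visually for morphology and color change.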

For the next data set, the system named is A2780. Briefly: Antiproliferative activity against human A2780 cells after 48 hrs by MTT assay. In kind it is functional, cell-based. Particulars: A2780, 48 h. In short, it runs like this: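 A2780 cells grown in DMEM with 10% FBS, L-glutamine and antibiotics, seeded at 10000 cells/well and allowed to adhere overnight. Treated 48 h across 20 µM–0.001 µM. MTT (5 mg/mL in PBS) added for 4 h, formazan dissolved in DMSO, absorbance read at 550 nm. % inhibition fit to a four-parameter log inhibitor vs response curve.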
On the technique in general: Tetrazolium assays rely on reduction of a dye to a coloured formazan, in cell work by metabolically active cells.

A short description of data set [5]: Elimination half life in Swiss mouse at 10 mg/kg, po via gavage by LC-MS/MS analysis. In kind it is ADME, organism-based. The note with it: in vivo, read-out: beta t1/2 (converted). In short, it runs like this:
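Female Swiss mice (n=3/group), fasted overnight, given single oral gavage dose in 0.5% CMC/0.5% Tween 80 (10 mL/kg) at 1, 3 or 10 mg/kg. Serial blood sampling at 0.16–8 h into heparinized tubes. Plasma extracted with acetonitrile containing verapamil internal standard and quantified by LC-MS/MS. Cmax, Tmax, AUC and t1/2 derived from the concentration–time profile.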

The nature of data set [6]: Metabolic stability in dog liver microsomes assessed as parent compound remaining at 10 uM remaining after 120 mins in presence of NADPH by HPLC analysis. The format is ADME, Canis lupus familiaris, Microsome. Particulars: read-out: Stabilty. In short, it runs like this: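 Compound at 10 µM was incubated with 0.5 mg/mL liver microsomes and 1 mM NADPH (final). Samples were taken at 0, 15, 30, 60 and 120 min and stopped with acetonitrile, then centrifuged and the supernatant analysed by HPLC. Percent parent remaining was set relative to the 0 min peak area (100%).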

Data set [7] can be described thus: Toxicity in Swiss mouse assessed as change in feces at 10 mg/kg, po administered twice daily via gavage for 5 days and measuring daily during compound dosing. The note with it: in vivo, 120 h, time 5 day. In kind it is organism-based. The method, boiled down:
as §1

Data set [8] concerns the target Serine/threonine-protein kinase mTOR (Homo sapiens, UniProt P42345). Briefly: Inhibition of recombinant human GST-tagged mTOR catalytic domain (1360 to 2549 residues) expressed in baculovirus expression system using GFP-4E-BP1 as substrate preincubated for 15 mins followed by substrate addition and measured after 60 mins by TR-FRET assay. The method, boiled down: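 Recombinant mTOR (FRAP1) was preincubated 15 min with serially diluted compound (10 µM–0.0005 µM, DMSO) in kinase buffer, 10 µL reaction. GFP-4E-BP1 (400 nM final) and ATP (8 µM final) were added and the reaction ran 1 h at RT. Quench buffer with Tb-anti-p4E-BP1 (pThr46) was added for 1 h at RT. TR-FRET 520/486 nm ratio was fitted by four-parameter sigmoidal regression.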
On the technique in general: TR-FRET usually uses a lanthanide donor and a delayed reading to cut background.

Another data set concerns PC-3. Nature of the data set: Antiproliferative activity against human PC-3 cells after 48 hrs by MTT assay. Particulars: PC-3, 48 h. The format is functional, cell-based. In short, it runs like this:
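PC3 cells grown in RPMI 1640 with 10% FBS and 1% penicillin/streptomycin at 37 °C, 5% CO2, seeded at 10000 cells/well. Treated 48 h across 20 µM–0.001 µM. MTT (5 mg/mL in PBS) added for 4 h, then DMSO solubilization and absorbance at 550 nm. Four-parameter nonlinear fit of % inhibition.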

Data set [9] has as its target Dual specificity mitogen-activated protein kinase kinase 1 (Homo sapiens) (UniProt Q02750). Briefly: Inhibition of human MEK1 at 1 uM using fluorescently labeled peptide substrate measured after 3 hrs by microfluidic mobility shift assay relative to control. In short, it runs like this: as §2

As a reminder, the inhibition is the change of the read-out against control, counted positive when it falls. As a reminder, the IC50 is the point on the concentration scale where inhibition reaches its midpoint. For orientation: EC50 means the concentration giving half of the maximal effect. Low values mean an effect from little substance, high ones a need for much substance.

Structures are written as SMILES.

Chain of Phosphatidylinositol 4,5-bisphosphate 3-kinase catalytic subunit alpha isoform (Homo sapiens) (P42336 whole entry, canonical isoform): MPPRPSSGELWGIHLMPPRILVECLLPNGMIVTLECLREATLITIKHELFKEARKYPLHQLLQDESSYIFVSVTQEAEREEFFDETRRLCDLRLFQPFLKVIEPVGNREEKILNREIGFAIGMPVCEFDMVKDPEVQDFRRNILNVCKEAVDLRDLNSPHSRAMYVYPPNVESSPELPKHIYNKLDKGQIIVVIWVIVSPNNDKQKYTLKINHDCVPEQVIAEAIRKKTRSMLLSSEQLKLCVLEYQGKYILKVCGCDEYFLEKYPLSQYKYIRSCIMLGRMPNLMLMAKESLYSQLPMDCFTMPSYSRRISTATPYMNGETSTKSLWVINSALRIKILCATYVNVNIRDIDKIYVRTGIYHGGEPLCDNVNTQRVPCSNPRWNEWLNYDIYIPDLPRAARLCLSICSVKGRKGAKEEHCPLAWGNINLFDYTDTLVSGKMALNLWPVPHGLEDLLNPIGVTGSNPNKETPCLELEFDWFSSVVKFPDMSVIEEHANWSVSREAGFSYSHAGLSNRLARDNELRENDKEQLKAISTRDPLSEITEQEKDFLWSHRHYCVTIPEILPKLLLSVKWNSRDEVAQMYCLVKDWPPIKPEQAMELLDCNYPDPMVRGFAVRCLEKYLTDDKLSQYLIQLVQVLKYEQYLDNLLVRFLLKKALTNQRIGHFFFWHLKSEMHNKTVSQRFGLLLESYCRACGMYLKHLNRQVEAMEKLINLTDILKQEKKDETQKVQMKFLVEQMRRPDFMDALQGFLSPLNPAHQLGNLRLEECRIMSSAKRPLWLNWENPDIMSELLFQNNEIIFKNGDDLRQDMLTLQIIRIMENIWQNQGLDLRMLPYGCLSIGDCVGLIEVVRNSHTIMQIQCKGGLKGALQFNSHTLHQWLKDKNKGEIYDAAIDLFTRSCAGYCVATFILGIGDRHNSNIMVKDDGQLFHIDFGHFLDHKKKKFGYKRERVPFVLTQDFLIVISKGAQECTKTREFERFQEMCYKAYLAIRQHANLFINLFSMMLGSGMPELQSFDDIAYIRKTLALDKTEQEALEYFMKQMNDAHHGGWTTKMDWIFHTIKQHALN
Chain of Dual specificity mitogen-activated protein kinase kinase 1 (Homo sapiens) (Q02750 whole entry): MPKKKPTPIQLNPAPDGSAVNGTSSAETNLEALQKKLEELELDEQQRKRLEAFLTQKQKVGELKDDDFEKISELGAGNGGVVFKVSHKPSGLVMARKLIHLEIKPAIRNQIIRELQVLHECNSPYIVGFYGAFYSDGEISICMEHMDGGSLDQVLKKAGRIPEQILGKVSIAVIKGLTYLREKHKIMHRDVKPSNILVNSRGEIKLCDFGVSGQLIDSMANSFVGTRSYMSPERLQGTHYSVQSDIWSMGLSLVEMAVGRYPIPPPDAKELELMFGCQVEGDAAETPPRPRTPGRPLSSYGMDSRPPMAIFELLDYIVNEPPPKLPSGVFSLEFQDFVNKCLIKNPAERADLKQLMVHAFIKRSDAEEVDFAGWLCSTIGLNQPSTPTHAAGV

Turning to `CN(C)C(=O)c1ccc(Oc2nc(-c3cnc(N)s3)nc(N3CCOCC3)n2)cc1`, the Activity result in data set [1], in data set [4] and in data set [7] was “Non-Toxic” in each case. Also, the concentration at 120 h in data set [2] was 85 ng/g. The values for the inhibition in data set [3] and in data set [9] were 86% and 0%, respectively. The results for the IC50 (in the data set on A2780; in data set [8]) were 230 nM and 10 nM, respectively. Moreover, in [5], the half-life was 2.52 h. For the same compound, the remaining at 2 h, 10 µM in data set [6] was found to be 105%. For the same compound, in the data set with PC-3, the midpoint of the response, the EC50, lay at 480 nM.
